Published values of several laboratories.
Each line is one published result; the experiments were not run side by side.
Target: Ephrin type-A receptor 7 (EPHA7, Homo sapiens, UniProt Q15375)

| SMILES | test | conditions | remaining binding |
| --- | --- | --- | --- |
| C[C@@H](c1ccc(-n2cnc3c(N)ncnc32)cc1)N1CCc2nn(C)c(Cc3ccccc3)c2C1=O | binding, competition with immobilised ligand | 0.1 µM | 69% |
| O=C(c1ccc(Nc2nccc(-c3cc4ccccc4s3)n2)cc1)N1CCC(N2CCCC2)CC1 | binding, competition with immobilised ligand | 1 µM | 100% |
| F[C@@H]1CCN(c2nccc(-c3cnn4ncccc34)n2)C1 | binding | 1 µM | 100% |
| CNC(=O)Nc1ccc2c(c1)[C@@]1(CC2)OC(=O)N(CC(=O)N(Cc2ccc(F)cc2)[C@@H](C)C(F)(F)F)C1=O | cell-free assay, competition with immobilised ligand | 1 µM | 100% |
| O=C(c1ccc(Nc2ncc(Cl)c(-c3cc4ccccc4s3)n2)cc1)N1CCC(N2CCCC2)CC1 | binding, competition with immobilised ligand | 1 µM | 49% |
| Cc1cnn2ncc(-c3ccnc(N(C)C)n3)c2c1 | binding | 1 µM | 100% |
| N#CC1(c2ccccn2)CCN(Cc2cc(C(=O)N3CCCC3)c(=O)n3ccccc23)CC1 | cell-free assay, competition with immobilised ligand | 1 µM | 100% |
| COc1cnc(Nc2cccc(S(N)(=O)=O)c2)nc1N1CCN(c2ccccc2)C(=O)C1 | binding, competition with immobilised ligand | 1 µM | 100% |
| C[C@@H]1CN(c2cc(-c3nn(C)c4ccc(OC5(C)CC5)cc34)ncn2)C[C@H](C)O1 | cell-free assay, competition with immobilised ligand | 1 µM | 99% |
| c1cncc(-c2cccc(Nc3nccc(NC4CCCCC4)n3)c2)c1 | binding, competition with immobilised ligand | 10 µM | 100% |
| O=C(NCC1CCOCC1)c1n[nH]cc1NC(=O)c1c(F)cccc1F | binding, competition with immobilised ligand | 1 µM | 97% |
| CS(=O)(=O)N1CCCC(NC(=O)[C@H](CCC2CCCCC2)NC(=O)c2ccc(CNc3ncnc4c3nnn4-c3ccccc3)cc2)C1 (stereo partly drawn) | cell-free assay, competition with immobilised ligand | 0.1 µM | 98% |
| Cc1cnc(Nc2ccc(C(=O)N3CCC(N4CCCC4)CC3)cc2)nc1-c1cc2ccccc2s1 | binding, competition with immobilised ligand | 1 µM | 67% |
| CN(C)c1nccc(-c2cnc3ncccn23)n1 | binding | 1 µM | 68% |
| O=C(Nc1cccnn1)N1CCC(=Cc2cccc(Oc3ccc(C(F)(F)F)cn3)c2)CC1 | cell-free assay, competition with immobilised ligand | 1 µM | 95% |
| c1cnn2ncc(-c3ccnc(N4CCC45COC5)n3)c2c1 | binding | 1 µM | 93% |
| CCOC(=O)c1cc2cc(-c3cc(C(=O)NCc4ccc(C(=O)O)cc4)nn3C)ccc2[nH]1 | cell-free assay, competition with immobilised ligand | 0.1 µM | 97% |
| CN(c1nccc(-c2cnn3ncccc23)n1)C1CC1 | binding | 1 µM | 100% |
| COc1ncc2cc3ccccc3nc2c1C#N | cell-free assay, competition with immobilised ligand | 5 µM | 95% |
| Nc1ncc2c(n1)-c1c([nH]c3ccc(C#CC4CC4)cc13)CCCC2 | binding, competition with immobilised ligand | 1 µM | 100% |
| N[C@@H]1CCN(c2nccc(-c3cnn4ncccc34)n2)C1 | binding | 1 µM | 91% |
